High-throughput results deposited in PubChem BioAssay by several laboratories.
This is a sample that favours compounds with a hit; in the whole collection about 3.5% have one here.
MEKK2wt PB1 HTS: modulators of MEK5 binding to wildtype MEKK2, primary screen, biochemical, multiplex bead flow cytometry, Alexa488-MEK5 | Alexa488-MEK5 binding to MEKK2 WT; actives lie on both sides | binding response (% of control), % at 10 µM | AID 1531, 2009 | 290,000 compounds, 1.1% hits; in the data active = binding response below about 67% or above about 130%
MEKK2mut PB1 HTS: MEK5 binding signal on mutant MEKK2 PB1, primary screen, biochemical, multiplex bead flow cytometry, Alexa488-MEK5; Alexa488-MEK5 binding to MEKK2 mutant; AID 1530, 2009; 290,000 compounds, 0.35% hits; percent response, % at 10 µM; in the data active = percent response above about 24%, passing the limit was not always enough
WT yeast gro inh: growth inhibition of WT strain, primary screen, mitochondrial fusion inhibitor project, WT and mutant strains, chemical genetic. mitochondrial fusion phenotypic screen. inhibition, % at 10 µM. 190,000 compounds, 2.1% hits. AID 1362, 2008; in the data active = inhibition above about 58%; tested in S. cerevisiae
ABCG2 block: ABCG2 efflux pump inhibitors, primary screen, multiplex with ABCB1, IgMXP3 cells, flow cytometry. AID 1325, 2008. JC-1 efflux. Broad substrate specificity ATP-binding cassette transporter ABCG2 (Homo sapiens), Q9UNQ0. inhibition, % at 6.6 µM. 190,000 compounds, 0.1% hits;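 active = inhibition above 80%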;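 also: 0% = DMSO and 100% = nicardipine control wells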
Target sequence (Q9UNQ0 whole entry, looked up): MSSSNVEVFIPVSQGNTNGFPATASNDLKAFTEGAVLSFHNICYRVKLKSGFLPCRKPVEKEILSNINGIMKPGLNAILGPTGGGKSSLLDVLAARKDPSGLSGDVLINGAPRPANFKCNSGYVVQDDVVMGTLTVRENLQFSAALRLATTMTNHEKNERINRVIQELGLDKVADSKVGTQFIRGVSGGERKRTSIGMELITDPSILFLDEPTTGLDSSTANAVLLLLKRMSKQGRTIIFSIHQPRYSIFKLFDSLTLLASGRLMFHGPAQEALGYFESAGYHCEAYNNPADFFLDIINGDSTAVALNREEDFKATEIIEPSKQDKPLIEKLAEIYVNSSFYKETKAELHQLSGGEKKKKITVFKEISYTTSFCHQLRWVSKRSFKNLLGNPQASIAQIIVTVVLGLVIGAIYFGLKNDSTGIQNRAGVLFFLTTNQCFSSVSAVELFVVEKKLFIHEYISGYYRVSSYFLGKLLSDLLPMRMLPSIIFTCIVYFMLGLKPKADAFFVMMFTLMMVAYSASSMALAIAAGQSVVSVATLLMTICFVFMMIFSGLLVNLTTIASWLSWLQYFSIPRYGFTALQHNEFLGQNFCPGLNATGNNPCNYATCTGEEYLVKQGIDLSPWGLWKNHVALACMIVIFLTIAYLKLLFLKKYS
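System: two drug-resistant human cell lines, ABCG2 and ABCB1; controls: nicardipine high and DMSO low controls; times: 10 min exposure at 25 °C with rotation, no wash; detection: flow cytometry of retained JC-1 fluorescence; read-out basis: percent efflux inhibition, scaled nicardipine 100% to DMSO 0%; doses: one concentration, 6.6 µM final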
ABCB1 block: ABCB1 efflux pump inhibitors, primary screen, cell-based, multiplex, flow cytometry, ABCG2 counter-screen. CCRF-Adr cells, JC-1 efflux. inhibition, % at 6.6 µM. 190,000 compounds, 0.067% hits. AID 1326, 2008; in the data active = inhibition above about 40%;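 also: 0% = vehicle and 100% = reference inhibitor; higher value means more JC-1 retained so stronger ABCB1 efflux block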
MEKK3 PB1 HTS: modulators of MEKK3-MEK5 PB1 binding, primary screen, biochemical, wildtype MEKK3, multiplex bead flow cytometry, Alexa488-MEK5; Mitogen-activated protein kinase kinase kinase 3 (Homo sapiens), Q99759; bead-based flow cytometry, Alexa488-MEK5 binding to MEKK3; actives lie on both sides; 0 = blocked by unlabeled MEK5, 100 = vehicle; binding response (% of control), % at 10 µM; 290,000 compounds, 1.4% hits; AID 1529, 2009;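 active = binding response more than 3 SD above or below the average of its plate-row segment, actives on both sides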;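 also: Alexa488 bead fluorescence after subtracting the streptavidin-only scavenger bead signal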
MEKK2wt confirm: modulators of MEK5 binding to wildtype MEKK2, confirmation, biochemical, single concentration, multiplex bead flow cytometry; shares compounds with MEKK3 PB1 HTS; Alexa488-MEK5 binding to MEKK2 WT; actives lie on both sides; binding response (% of control), % at 10 µM; 5,900 compounds, 2.4% hits; in the data active = binding response below about 16% or above about 210%; inactive = in between
MEKK2mut confirm: mutant MEKK2 PB1-MEK5 binding signal retest – biochemical, single concentration, multiplex bead flow cytometry, confirmation; shares compounds with MEKK3 PB1 HTS; Alexa488-MEK5 binding to MEKK2 mutant; percent response, % at 10 µM; 5,900 compounds, 2% hits; AID 1893, 2009; in the data active = percent response mostly above about 71%, no sharp cut-off; inactive = mostly below about 38%;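 also: higher means compound restores mutant binding toward wildtype level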
MEKK3 confirm: MEKK3 wild-type PB1 binding to MEK5, inhibitors, confirmation, biochemical, bead multiplex flow cytometry, single concentration, wildtype; shares compounds with MEKK3 PB1 HTS; Alexa488-MEK5 binding to MEKK3; active compounds read low; binding response (% of control), % at 10 µM; 5,900 compounds, 1.8% hits; AID 1894, 2009;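 active = binding response below 72% of control, or above a set upper limit, though filed actives all read lower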;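 also: 100% = DMSO only wells and 0% = binding blocked by excess unlabeled MEK5; lower values mean stronger disruption of MEK5 binding to MEKK3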
Numbers without * were called inactive; [ ] = dose if it differs, or a comment.

CCN(CC)CCNC(=O)c1cc(-c2ccc(Br)s2)nc2ccccc12 was read as MEKK2wt PB1 HTS 141.0*, MEKK2mut PB1 HTS 43.0*, MEKK3 PB1 HTS 100.0, MEKK2wt confirm 156.0, MEKK2mut confirm 34.0 and MEKK3 confirm 107.0.
`COc1ccc(C2CC(c3ccccc3)=NN2C(=O)COC(=O)c2cc(S(=O)(=O)N3CCOCC3)ccc2F)cc1` (stereo not drawn) gave MEKK2wt PB1 HTS 97.0, MEKK2mut PB1 HTS -3.0, WT yeast gro inh -4.0, ABCG2 block -2.6, ABCB1 block 0.3 and MEKK3 PB1 HTS 96.0.
`Cc1cc(C)c2sc(N(CCCN(C)C)C(=O)CN3C(=O)c4ccccc4C3=O)nc2c1` gave MEKK2wt PB1 HTS 321.0*, MEKK2mut PB1 HTS 82.0*, WT yeast gro inh 38.4, ABCG2 block -1.0, ABCB1 block 0.7, MEKK3 PB1 HTS 70.0*[inhibitor], MEKK2wt confirm 156.0, MEKK2mut confirm 37.0 and MEKK3 confirm 115.0.
O=[N+]([O-])c1ccc(CSc2nnc(SCc3ccccc3)s2)cc1 was read as MEKK2wt PB1 HTS 91.0, MEKK2mut PB1 HTS -2.0, WT yeast gro inh 43.0, ABCG2 block 12.5, ABCB1 block 1.2, MEKK3 PB1 HTS 60.0*[inhibitor], MEKK2wt confirm 100.0, MEKK2mut confirm 0.0 and MEKK3 confirm 108.0.
Screening O=C(NCCc1ccccc1)C1CCN(C(=O)c2ccc([N+](=O)[O-])cc2)CC1 returned MEKK2wt PB1 HTS 88.0, MEKK2mut PB1 HTS -8.0, WT yeast gro inh -13.0, ABCG2 block -1.2, ABCB1 block -0.1 and MEKK3 PB1 HTS 98.0.
Screening Cc1cc2ccccc2n1CCNC(=O)COc1ccccc1 returned MEKK2wt PB1 HTS 33.0*[inhibitor], MEKK2mut PB1 HTS -27.0, WT yeast gro inh 17.7, ABCG2 block 4.4, ABCB1 block 0.4, MEKK3 PB1 HTS 58.0*[inhibitor], MEKK2wt confirm 65.0, MEKK2mut confirm -16.0 and MEKK3 confirm 88.0.
CCOC(=O)N1CC=C2C(C#N)=C(N)C(C#N)(C#N)[C@H](c3ccc(OCC)c(OCC)c3)[C@H]2C1 was read as MEKK2wt PB1 HTS 96.0, MEKK2mut PB1 HTS 5.0, WT yeast gro inh -3.5, ABCG2 block -0.4, ABCB1 block 0.1 and MEKK3 PB1 HTS 102.0.
Screening O=C(Cc1ccc(F)cc1)Nc1ccc(Cl)cn1 returned MEKK2wt PB1 HTS 101.0, MEKK2mut PB1 HTS 0.0 and MEKK3 PB1 HTS 98.0.
For CCOC(=O)NC(=O)CSc1nnnn1-c1ccc(C)cc1 the results were MEKK2wt PB1 HTS 2.0*[inhibitor], MEKK2mut PB1 HTS -16.0, WT yeast gro inh -10.2, ABCG2 block 3.6, ABCB1 block 0.9, MEKK3 PB1 HTS 2.0*[inhibitor], MEKK2wt confirm 104.0, MEKK2mut confirm 2.0 and MEKK3 confirm 107.0.
Screening COc1ccc(N(C)S(=O)(=O)c2cccc(C(=O)Nc3ccc(-n4cnnn4)cc3)c2)cc1 returned MEKK2wt PB1 HTS 100.0, MEKK2mut PB1 HTS -2.0, WT yeast gro inh -12.4, ABCG2 block 0.6, ABCB1 block -0.1 and MEKK3 PB1 HTS 100.0.
Cc1ccc(C(=O)Nc2cccc(C(=O)NC3CCCC3)c2)cc1 was read as MEKK2wt PB1 HTS 100.0, MEKK2mut PB1 HTS 3.0 and MEKK3 PB1 HTS 101.0.
Screening O=C1Cc2ccccc2Sc2cc(OCCCN3CCCCC3)ccc21 returned MEKK2wt PB1 HTS 108.0, MEKK2mut PB1 HTS 1.0, WT yeast gro inh 15.9, ABCG2 block 3.4, ABCB1 block 3.8, MEKK3 PB1 HTS 75.0*[inhibitor], MEKK2wt confirm 118.0, MEKK2mut confirm -1.0 and MEKK3 confirm 99.0.
For Cc1[nH]c2ccccc2c1C(C[N+](=O)[O-])c1ccco1 (stereo not drawn) the results were MEKK2wt PB1 HTS 96.0, MEKK2mut PB1 HTS -3.0, WT yeast gro inh -20.2, ABCG2 block 10.8, ABCB1 block 0.4 and MEKK3 PB1 HTS 99.0.
Screening CCOc1cccc2sc(N(CCCN(C)C)C(=O)Cc3ccccc3)nc12 returned MEKK2wt PB1 HTS 180.0*, MEKK2mut PB1 HTS 75.0*, WT yeast gro inh 2.0, ABCG2 block -0.3, ABCB1 block 0.9, MEKK3 PB1 HTS 128.0, MEKK2wt confirm 133.0, MEKK2mut confirm 31.0 and MEKK3 confirm 113.0.
Cc1cc(C(=O)N(C)CC(=O)Nc2ccccc2C(F)(F)F)c(C)o1 was read as MEKK2wt PB1 HTS 80.0, MEKK2mut PB1 HTS -10.0, WT yeast gro inh -16.4, ABCG2 block 4.4, ABCB1 block 0.9 and MEKK3 PB1 HTS 80.0.
`CC(=O)Nc1cccc(C(=O)N2CCN(Cc3ccccc3)CC2)c1` gave MEKK2wt PB1 HTS -1.0*[inhibitor], MEKK2mut PB1 HTS -21.0, WT yeast gro inh 10.6, ABCG2 block 26.3, ABCB1 block 0.2, MEKK3 PB1 HTS -1.0*[inhibitor], MEKK2wt confirm 107.0, MEKK2mut confirm 3.0 and MEKK3 confirm 105.0.
`COc1ccc(NC(=O)C(=S)N2CCCC2)cc1` gave MEKK2wt PB1 HTS 95.0, MEKK2mut PB1 HTS 0.0, WT yeast gro inh -0.7, ABCG2 block 3.9, ABCB1 block 0.2 and MEKK3 PB1 HTS 97.0.
For C/C(=N\NC(=O)CCC(=O)NCc1ccccc1)c1ccco1 the results were MEKK2wt PB1 HTS 103.0, MEKK2mut PB1 HTS -1.0 and MEKK3 PB1 HTS 98.0.
For CCN1c2ccccc2NC2C1C(C(C)=O)C(=O)N2c1ccc(Cl)cc1 (stereo not drawn) the results were MEKK2wt PB1 HTS 59.0*, MEKK2mut PB1 HTS 73.0*, WT yeast gro inh 16.3, ABCG2 block 7.4, ABCB1 block 1.0, MEKK3 PB1 HTS 93.0, MEKK2wt confirm 101.0, MEKK2mut confirm -2.0 and MEKK3 confirm 102.0.
CCOC(Cn1cc(C)c(=O)[nH]c1=O)OCC was read as MEKK2wt PB1 HTS 104.0, MEKK2mut PB1 HTS -1.0, WT yeast gro inh 2.5, ABCG2 block -0.6, ABCB1 block -0.4 and MEKK3 PB1 HTS 112.0.
